# TAAR1 antag – human TAAR1 antagonists, primary screen, Fluo-8 calcium fluorescence, CHO RD-HGA16 cells; inhibition, % at 3 µM; antagonist; AID 624466, 2012; 360,000 compounds, 1.5% hits; Trace amine-associated receptor 1 (Homo sapiens), Q96RJ0;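 active = inhibition above a per-plate cutoff, the mean inhibition of test compounds on that plate plus 3 SD, cut at about 49% in these data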;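 note: 0% = DMSO plus EC80 beta-PEA response and 100% = DMSO alone without agonist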
#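 Test system: RD-HGA16 CHO cells with stable hTAAR1 and Gα16 / Probe or stimulus: EC80 β-phenethylamine stimulus / Times: seeding 17-24 h prior, 75-min 37 °C, 30-min RT dye loading / Detection: Fluo-8 calcium-sensitive fluorescence / Read-out basis: % inhibition scaled between DMSO and EC80 PEA controls / Repeats: singlicate, one well per test compound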
# OX1R antag-1 – antagonists of human orexin 1 receptor (OX1R); OX1R-expressing cells, FRET antagonist read-out; inhibition, % at 6.6 µM; 330,000 compounds, 1.8% hits; in the data active = inhibition mostly above about 38%, no sharp cut-off; inactive = mostly below about 40%;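 note: 0% = agonist challenge alone and 100% = reference antagonist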
# Target sequence (O43613 whole entry, looked up): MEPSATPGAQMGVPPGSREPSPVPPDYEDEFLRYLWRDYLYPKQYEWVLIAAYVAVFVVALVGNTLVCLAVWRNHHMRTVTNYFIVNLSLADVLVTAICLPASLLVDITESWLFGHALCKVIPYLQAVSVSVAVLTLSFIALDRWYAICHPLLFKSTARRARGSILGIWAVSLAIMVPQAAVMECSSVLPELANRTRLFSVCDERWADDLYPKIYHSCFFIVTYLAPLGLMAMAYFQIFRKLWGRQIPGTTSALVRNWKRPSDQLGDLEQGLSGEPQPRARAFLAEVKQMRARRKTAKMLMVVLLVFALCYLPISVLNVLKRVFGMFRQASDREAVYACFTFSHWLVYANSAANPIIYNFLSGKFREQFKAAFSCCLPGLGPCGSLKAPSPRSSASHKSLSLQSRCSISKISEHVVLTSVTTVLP
# TAAR1 ag – human TAAR1 agonists, primary screen, Fluo-8 calcium fluorescence, CHO RD-HGA16 cells. Trace amine-associated receptor 1 (Homo sapiens), Q96RJ0. 360,000 compounds, 0.99% hits. activation, % at 3 µM. vehicle wells 0%, saturating PEA agonist 100%. AID 624467, 2012;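 active = activation above the mean activation of all test compounds in the run plus 3 SD, cut at about 38% in these data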
#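 Assay system – CHO-derived RD-HGA16 cells with stable Gα16 and human TAAR1 · Compound dosing – one-point dosing at 3 µM (nominal) · Incubation – 17-24 h seeding, 75 min 37 °C dye, 30 min RT · Measured by – kinetic Fluo-8 calcium fluorescence · Control set – DMSO vehicle as 0%, PEA at EC100 as 100% · Repeats – single well for each compound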
# CHO parental Ca – ATP-evoked calcium signal inhibitors, parental CHO, primary screen, counter-screen for OX1R antagonist project, cell-based, fluorescence, Fluo-8 calcium dye; parental CHO-K1, ATP-induced calcium, Fluo-8 fluorescence; inhibition, % at 5.6 µM; 330,000 compounds, 0.63% hits; AID 463079, 2010;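 active = inhibition above that plate's mean sample inhibition plus 3 SD, cut at about 26% in these data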;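 note: 0% = ATP-challenged DMSO wells and 100% = DMSO wells without ATP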
#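 Measured by: calcium-sensitive Fluo-8 fluorescence / Test system: CHO parental line / Controls: ATP-challenged DMSO wells low, unchallenged DMSO wells high / Measure: % inhibition / Compound: single nominal dose of 5.6 µM per compound / Replicates: single well per compound, no replicates / Reagent: ATP as calcium-mobilizing challenge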
# OX1R antag-2 – OX1R (HCRTR1) antagonists, primary screen, fluorescence, CHO/OX1R cells, Fluo-8 calcium, orexin A. Fluo-8 calcium fluorescence. inhibition, % at 5 µM. 330,000 compounds, 0.43% hits. AID 434989, 2010;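 active = inhibition above its plate's threshold, mean inhibition of all tested compounds on the plate plus 3 SD, cut at about 37% in these data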;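 note: 0% = orexin A challenge wells and 100% = SB-334867-A antagonist wells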
# GalR3 antagonist – GalR3 antagonists in HEK293 cells, primary screen, cell-based, fluorescence readout | HEK293 GalR3-CNG cAMP membrane potential fluorescence; galR3 body fused to GalR1 C-terminus | inhibition, % at 3 µM | 360,000 compounds, 0.44% hits | AID 651719, 2012;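 active = inhibition above the screen-wide average plus 3 SD, cut at about 13% in these data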;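 note: forskolin and galanin both at EC90 stimulate the cells; cAMP rise reported by CNG channel membrane potential dye signal; 0% = forskolin plus galanin with DMSO and 100% = forskolin alone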
# Target sequence (O60755 1-299 limits assumed): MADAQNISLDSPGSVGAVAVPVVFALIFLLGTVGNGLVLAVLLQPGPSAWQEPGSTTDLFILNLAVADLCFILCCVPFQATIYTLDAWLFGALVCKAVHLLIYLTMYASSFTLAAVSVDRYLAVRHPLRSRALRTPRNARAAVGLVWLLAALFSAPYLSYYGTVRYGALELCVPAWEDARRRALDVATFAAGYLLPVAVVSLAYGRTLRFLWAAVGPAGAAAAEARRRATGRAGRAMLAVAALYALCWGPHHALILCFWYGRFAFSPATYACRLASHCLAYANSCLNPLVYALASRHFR
# TAAR1 ag conf – human TAAR1 agonists, retest of hits, confirmation, Fluo-8 calcium fluorescence, CHO RD-HGA16 cells | shares compounds with TAAR1 ag | scaled: DMSO 0%, maximal phenethylamine 100% | activation, % at 3 µM | 2,400 compounds, 82% hits | AID 651783, 2012;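 active = activation above a cutoff set at the run's mean compound activation plus 3 SD, cut at about 39% in these data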
# Ga16 nonsel ag – nonselective calcium mobilization agonists, CHO-Ga16 cells, counter-screen for hTAAR1 agonist project, cell-based, fluorescence, CHO-Ga16 parental line; shares compounds with TAAR1 ag; Fluo-8 calcium fluorescence; normalized to maximal ATP response, DMSO zero; activation, % at 3 µM; 2,400 compounds, 50% hits; AID 651787, 2012;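 active = activation above the run cutoff, the mean activation over all tested wells plus 3 SD, cut at about 12% in these data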;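 note: 0% = DMSO wells and 100% = maximal ATP response on the peak over basal ratio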
# TAAR1 desens – TAAR1 desensitization by agonist hits, confirmation, counter-screen for TAAR1 agonist project, cell-based, fluorescence, tachyphylaxis; shares compounds with TAAR1 ag; CHO RD-HGA16 hTAAR1, Fluo-8 calcium, beta-PEA response inhibition; inhibition, % at 3 µM; 2,400 compounds, 46% hits;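 active = inhibition above the run cutoff, the mean inhibition of all test compounds plus 3 SD, cut at about 49% in these data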;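 note: beta-PEA stimulus applied at its EC80; loss of beta-PEA calcium signal after compound pretreatment read as receptor desensitization; 0% = DMSO with beta-PEA at EC80 and 100% = DMSO alone without agonist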
# Ga16 antag count – inhibition of ATP-evoked calcium response in CHO-Ga16 cells, counter-screen for TAAR1 agonist project, cell-based, fluorescence; inhibition, % at 3 µM; shares compounds with TAAR1 ag; 2,400 compounds, 39% hits; CHO-Ga16 ATP-induced calcium, Fluo-8 fluorescence;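 active = inhibition above the plate's mean compound inhibition plus 3 SD, computed per plate, cut at about 22% in these data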;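 note: 0% = EC80 ATP with DMSO and 100% = DMSO wells without ATP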
# Active calls of the source: *; . = no result shown. Compounds with a hit are over-represented: about 4.2% of the library has one in this group of screens.
SMILES,TAAR1 antag,OX1R antag-1,TAAR1 ag,CHO parental Ca,OX1R antag-2,GalR3 antagonist,TAAR1 ag conf,Ga16 nonsel ag,TAAR1 desens,Ga16 antag count
CN(C)c1ccc(C=C2SC(=S)NC2=O)cc1,56.8*,.,69.2*,.,.,-4.4,56.6*,84.6*,69.4*,78.1*
O=C(Nc1ccc2c(c1)C(=O)N(c1ccccc1)C2=O)c1cccs1,39.5,6.5,57.2*,1.8,-20.0,1.5,46.2*,25.2*,34.8,17.4
CC(=O)c1ccc(Nc2nc(C(N)C3CCCCC3)cs2)cc1 (stereo not drawn),-21.3,.,4.4,.,.,-4.4,.,.,.,.
Cc1c(Br)c([N+](=O)[O-])nn1CC(=O)NCc1ccccc1,4.8,14.5,-3.7,-20.9,-9.5,-7.0,.,.,.,.
CCN(Cc1ccccc1)c1cc2c(c3c1ccn3C)C1CCC2O1 (stereo not drawn),-43.5,.,9.5,.,.,-2.7,.,.,.,.
C=CCC[C@@H](Cc1ccc(F)cc1)C(=O)OC[C@H](Cc1c[nH]c2ccccc12)NC(=O)[C@@H](CC=C)CC(=O)NCCO,80.2*,6.4,74.2*,7.2,27.8,-9.0,52.0*,29.5*,76.2*,51.1*
Cc1cnn(C(=S)NCCc2ccccc2)c1,32.2,6.5,47.7*,-1.0,-0.6,-4.0,29.8,4.8,25.4,18.2
O=C(O)c1cccc(NC(=O)c2cccc(S(=O)(=O)N3CCc4ccccc43)c2)c1,-0.6,35.9,3.1,1.8,-8.6,-8.3,.,.,.,.
Cc1ccc(F)c(C2=CC(=O)C[C@H](c3ccc(F)cc3)C2)c1,20.2,5.5,11.0,-16.9,-14.2,-10.6,.,.,.,.
CC(C)CC(C(=O)N1CCc2ccccc2C1)N1C(=O)c2ccccc2C1=O (stereo not drawn),37.0,27.7,75.5*,-22.9,-30.0,-5.7,76.9*,3.0,65.0*,15.5
CC(=O)N(Cc1ccc(F)cc1)C1=C(NCCc2ccccc2)C(=O)c2ccccc2C1=O,-1.7,29.4,50.1*,-39.0,-45.2,-2.7,28.8,0.5,21.2,14.0
Cc1nc(SCc2nc3ccc([N+](=O)[O-])cc3[nH]2)c2oc3ccccc3c2n1,41.9,15.8,14.3,-26.5,-17.5,-2.8,.,.,.,.
Cc1cccc(C)c1NC(=O)CNC(=O)c1cnccn1,3.5,-0.4,0.4,16.4,4.0,-5.6,.,.,.,.
O=C1c2ccccc2C(=O)c2c1ccc(C(=O)N1CCCCC1)c2NCCO,-3.1,25.4,5.9,5.6,-10.8,-1.6,.,.,.,.
O=C1C(Cl)=C(NCCc2ccccc2)C(=O)c2ccccc21,67.3*,.,79.5*,.,.,4.5,106.5*,14.0*,96.0*,28.4*
COc1ccc(C(=O)CCN2CCCC(C)C2)cc1 (stereo not drawn),15.7,-0.3,78.8*,-4.3,-10.7,0.9,76.1*,1.1,18.5,2.1
O=C(Nc1c(F)cc(F)cc1Br)c1cc(S(=O)(=O)N2CCN(c3ccccn3)CC2)ccc1F,19.9,12.2,1.6,-12.5,-30.2,-6.7,.,.,.,.
CCCCCOc1ccc(Br)cc1CSC(=N)N,92.8*,.,93.4*,.,.,19.3*,105.6*,60.1*,102.0*,71.5*
Cc1ccccc1CN1CCNC(=O)C1CC(=O)N(C)CCC1CCOCC1 (stereo not drawn),-14.2,-1.4,1.5,-13.5,-23.7,-2.5,.,.,.,.
CC(=O)Oc1cccc(Nc2ncnc3ccccc23)c1,-8.3,7.5,3.2,-8.2,-10.5,-6.4,.,.,.,.
CNc1nc(N)c([N+](=O)[O-])c(NC2CCCCC2)n1,-22.4,.,59.7*,.,.,-9.3,90.3*,42.2*,-1.6,-17.3
CC(C(=O)N1CCc2ccccc2C1)N1C(=O)c2ccccc2C1=O (stereo not drawn),-14.2,9.0,1.2,-8.5,-16.7,-5.3,.,.,.,.
OC[C@@H]1CN(CCc2ccccc2)C[C@H](n2cnc3c(N4CCOCC4)ncnc32)O1,8.5,.,61.2*,.,.,-3.4,74.2*,2.7,43.4,7.9
Brc1ccc2ncnc(Nc3cccc4ccccc34)c2c1,1.3,16.1,52.8*,-33.8,-33.3,-8.1,15.3,30.3*,2.2,5.1
NC(=Nc1ccc(Br)cc1)c1ccccc1,40.3,8.8,49.8*,-6.0,-1.1,0.3,55.3*,27.3*,48.5,18.1
COc1ccc(C(=O)CSc2nnc(-c3ccc(C)cc3)o2)cc1,8.0,8.5,5.6,-4.9,-6.9,-3.7,.,.,.,.
CC(=O)N(c1ccc2oc(=O)sc2c1)S(=O)(=O)c1ccccc1,6.6,16.5,1.6,3.3,-13.1,0.6,.,.,.,.
CCOC(=O)c1ccc(NC(=O)c2cc3c(C)nn(-c4ccccc4Cl)c3s2)s1,-1.4,10.0,0.1,1.9,5.0,1.6,.,.,.,.
NC(=O)CSc1ncc(-c2ccccc2)[nH]1,14.0,7.3,2.8,-2.1,-4.4,-6.3,.,.,.,.
O=C(Nc1cccc(NC(=O)c2ccc(F)cc2)c1)c1ccc(F)cc1,30.8,-8.8,46.6*,-3.9,-16.2,-7.7,2.1,2.0,-0.5,4.4
